{"source": "ChEMBL document CHEMBL1121836", "about": "“Effect of structural change on acute toxicity and antiinflammatory activity in a series of imidazothiazoles and thiazolobenzimidazoles” (J Med Chem, 1981)", "key": {"[1]": {"experiment": "Compound was evaluated for the toxicity in mice", "type": "organism-based", "details": "mouse, in vivo"}, "Mus musculus [2]": {"tested_on": "Mus musculus", "experiment": "Compound was evaluated for the percent reduction of carrageenan induced edema in mice at dose of 200 mg/kg", "type": "functional"}, "Mus musculus [3]": {"tested_on": "Mus musculus", "experiment": "Compound was evaluated for the percent reduction of carrageenan induced edema in mice at dose of 25 mg/kg", "type": "functional"}, "Mus musculus [4]": {"tested_on": "Mus musculus", "experiment": "Percent analgesia in phenylquinone writhing assay at 10 mg/kg", "type": "functional", "summary_of_the_method": "(§1)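 Groups of 10 male mice were dosed orally with compound dissolved or suspended in 0.25% methylcellulose (0.25 mL per mouse). After the designated interval they were challenged ip with 0.25 mL of 0.02% phenylquinone in aqueous ethanol (95:5). Read-out is the percentage of mice protected from writhing.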"}, "Mus musculus [5]": {"tested_on": "Mus musculus", "experiment": "Percent analgesia in phenylquinone writhing assay at 100 mg/kg", "type": "functional", "summary_of_the_method": "as §1"}, "Mus musculus [6]": {"tested_on": "Mus musculus", "experiment": "Percent analgesia in phenylquinone writhing assay at 30 mg/kg", "type": "functional", "summary_of_the_method": "as §1"}, "Mus musculus [7]": {"species": "Mus musculus", "experiment": "Dose giving one-half of average maximal [40%] response in carrageenan assay", "type": "functional"}, "Mus musculus [8]": {"species": "Mus musculus", "experiment": "Dose giving one-half of average maximal [40%] response in phenylquinone writhing assay", "type": "functional"}, "Mus musculus [9]": {"species": "Mus musculus", "experiment": "(§2) Neurotoxic dose that causes minimal recognizable neurotoxicity in 50% of animals tested", "type": "functional", "summary_of_the_method": "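Mice dosed orally or intraperitoneally; neurotoxicity scored on five end points, including a positional sense test in which a hind leg lowered over a table edge should be quickly lifted back to a normal position. NTD50 is the dose giving minimal recognizable neurotoxicity in 50% of animals tested.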"}, "[10]": {"experiment": "(§3) Ulcerogenic dose that produced gastric lesions, ulcers and/or hemorrhage in 50% of the animals tested", "type": "ADME, organism-based, Stomach", "details": "rat, in vivo; read-out: UD50 (the source's name)", "summary_of_the_method": "(§4)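 Ten male Sprague–Dawley rats (ca. 160 g) were fasted 24 h with water available, then dosed po with compound or vehicle. At 4 h they were killed with CO2, and stomachs were opened along the greater curvature. A nonbiased observer scored ulcers, pitting or hemorrhagic spots. UD50 (lesions in 50% of animals) was determined by Litchfield–Wilcoxon.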"}, "Mus musculus [11]": {"tested_on": "Mus musculus", "experiment": "Compound was evaluated for the percent reduction of carrageenan induced edema in mice at dose of 150 mg/kg", "type": "functional"}, "Mus musculus [12]": {"tested_on": "Mus musculus", "experiment": "Compound was evaluated for the percent reduction of carrageenan induced edema in mice at dose of 10 mg/kg", "type": "functional"}, "Mus musculus [13]": {"tested_on": "Mus musculus", "experiment": "Compound was evaluated for the percent reduction of carrageenan induced edema in mice at dose of 100 mg/kg", "type": "functional"}, "Mus musculus [14]": {"tested_on": "Mus musculus", "experiment": "Compound was evaluated for the percent reduction of carrageenan induced edema in mice at dose of 30 mg/kg", "type": "functional"}, "Mus musculus [15]": {"tested_on": "Mus musculus", "experiment": "Compound was evaluated for the percent reduction of carrageenan induced edema in mice at dose of 40 mg/kg", "type": "functional"}, "[16]": {"experiment": "as §2", "type": "toxicity, organism-based", "details": "mouse, in vivo; read-out: NTD50", "summary_of_the_method": "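NTD50 in mice is the oral or intraperitoneal dose causing minimal recognizable neurotoxicity in 50% of animals, judged by five end points, including a positional sense test (hind leg lowered over a table edge should be lifted back).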"}, "Rattus norvegicus": {"species": "Rattus norvegicus", "experiment": "as §3", "type": "functional, Stomach", "summary_of_the_method": "as §4"}, "Mus musculus [17]": {"tested_on": "Mus musculus", "experiment": "Percent analgesia in phenylquinone writhing assay at 300 mg/kg", "type": "functional", "summary_of_the_method": "as §1"}}}
{"smiles": "CC1=C(C(=O)Nc2c(C)cc(C)cc2C)SC2=NC(C)CN21", "note": "(stereo not drawn)", "values": [{"measurement": "LD50", "setting": "[1]", "result": 400, "unit": "mg/kg"}, {"measurement": "Reduction", "setting": "Mus musculus [2]", "result": 24, "unit": "%"}]}
{"smiles": "c1ccc(C2=C(c3ccccc3)N3CCN=C3S2)cc1", "values": [{"measurement": "LD50", "setting": "[1]", "result": 40, "unit": "mg/kg"}, {"measurement": "Reduction", "setting": "Mus musculus [3]", "result": 14, "unit": "%"}]}
{"smiles": "CC(C)(C)C1=CSC2=NC3CCCCC3N12", "note": "(stereo not drawn)", "values": [{"measurement": "LD50", "setting": "[1]", "result": 20, "unit": "mg/kg"}]}
{"smiles": "Cc1ccc(C(=O)c2ccc(CC(=O)O)n2C)cc1", "note": "[TOLMETIN]", "values": [{"measurement": "Analgesia", "setting": "Mus musculus [4]", "result": 40, "unit": "%"}, {"measurement": "Analgesia", "setting": "Mus musculus [5]", "result": 80, "unit": "%"}, {"measurement": "Analgesia", "setting": "Mus musculus [6]", "result": 60, "unit": "%"}, {"measurement": "ED50", "setting": "Mus musculus [7]", "result": 20, "unit": "mg/kg"}, {"measurement": "ED50", "setting": "Mus musculus [8]", "result": 22, "unit": "mg/kg"}, {"measurement": "NTD50", "setting": "Mus musculus [9]", "result": ">1000", "unit": "mg/kg"}, {"measurement": "TD50", "setting": "[10]", "result": 63, "unit": "mg/kg"}]}
{"smiles": "CCOC(=O)Cc1ccc(C2=CSC3=NCCN23)cc1", "values": [{"measurement": "LD50", "setting": "[1]", "result": 180, "unit": "mg/kg"}, {"measurement": "Reduction", "setting": "Mus musculus [11]", "result": 0, "unit": "%"}]}
{"smiles": "O=S(=O)(C1=C(c2ccccc2)N2CCN=C2S1)c1ccccc1", "values": [{"measurement": "Reduction", "setting": "Mus musculus [12]", "result": 10, "unit": "%"}, {"measurement": "Reduction", "setting": "Mus musculus [13]", "result": 15, "unit": "%"}, {"measurement": "Reduction", "setting": "Mus musculus [14]", "result": 6, "unit": "%"}]}
{"smiles": "CS(=O)(=O)CC1=CSC2=NCCN12", "values": [{"measurement": "Reduction", "setting": "Mus musculus [2]", "result": 11, "unit": "%"}]}
{"smiles": "CCOC(=O)C1(O)CSC2=NC3CCCCC3N21", "note": "(stereo not drawn)", "values": [{"measurement": "Reduction", "setting": "Mus musculus [2]", "result": 3, "unit": "%"}]}
{"smiles": "CC1=CSC2=NC(C)(C)CN12", "values": [{"measurement": "LD50", "setting": "[1]", "result": 60, "unit": "mg/kg"}, {"measurement": "Reduction", "setting": "Mus musculus [15]", "result": 0, "unit": "%"}]}
{"smiles": "CC1(C)CN2C(c3ccccc3)=CSC2=N1", "values": [{"measurement": "LD50", "setting": "[1]", "result": 60, "unit": "mg/kg"}, {"measurement": "Reduction", "setting": "Mus musculus [15]", "result": 0, "unit": "%"}]}
{"smiles": "CC1=C(C(=O)Nc2c(Br)cccc2Br)SC2=NCCN21", "values": [{"measurement": "LD50", "setting": "[1]", "result": 40, "unit": "mg/kg"}, {"measurement": "Reduction", "setting": "Mus musculus [14]", "result": 0, "unit": "%"}]}
{"smiles": "CC1=C(C(=O)Nc2c(C)cc(C)cc2C)SC2=NCCN21", "values": [{"measurement": "LD50", "setting": "[1]", "result": 60, "unit": "mg/kg"}, {"measurement": "Reduction", "setting": "Mus musculus [15]", "result": 11, "unit": "%"}]}
{"smiles": "CC1=C(C(=O)Nc2c(C)cc(C)cc2C)SC2=NC(C)(C)CN21", "values": [{"measurement": "LD50", "setting": "[1]", "result": 60, "unit": "mg/kg"}, {"measurement": "Reduction", "setting": "Mus musculus [15]", "result": 3, "unit": "%"}]}
{"smiles": "COc1ccc2cc([C@H](C)C(=O)O)ccc2c1", "note": "[NAPROXEN]", "values": [{"measurement": "TD50", "setting": "[16]", "result": 370, "unit": "mg/kg"}, {"measurement": "UD50", "setting": "Rattus norvegicus", "result": 10, "unit": "mg/kg"}]}
{"smiles": "CC(=O)Oc1ccccc1C(=O)O", "note": "[ASPIRIN]", "values": [{"measurement": "Analgesia", "setting": "Mus musculus [5]", "result": 60, "unit": "%"}, {"measurement": "Analgesia", "setting": "Mus musculus [6]", "result": 20, "unit": "%"}, {"measurement": "Analgesia", "setting": "Mus musculus [17]", "result": 90, "unit": "%"}, {"measurement": "ED50", "setting": "Mus musculus [7]", "result": 70, "unit": "mg/kg"}, {"measurement": "ED50", "setting": "Mus musculus [8]", "result": 85, "unit": "mg/kg"}, {"measurement": "TD50", "setting": "[16]", "result": 200, "unit": "mg/kg"}, {"measurement": "UD50", "setting": "Rattus norvegicus", "result": 27, "unit": "mg/kg"}]}
